According to ChEMBL document CHEMBL3392964, “Design, synthesis, and evaluation of novel imidazo[1,2-a][1,3,5]triazines and their derivatives as focal adhesion kinase inhibitors with antitumor activity” (J Med Chem, 2015):
Calls of active or inactive are those of the source. No cut-off for these calls is given here.

Assays:
Focal adhesion kinase 1 [1] = target: T1, Focal adhesion kinase 1 (Homo sapiens, UniProt Q05397); assay: Inhibition of FAK phosphorylation at tyrosine 397 in human U87MG cells at 0.1 to 10 uM after 48 hrs by FACEFAK ELISA; type: cell-based; conditions: U-87MG ATCC
T1 sequence (Q05397 2-1052 limits assumed): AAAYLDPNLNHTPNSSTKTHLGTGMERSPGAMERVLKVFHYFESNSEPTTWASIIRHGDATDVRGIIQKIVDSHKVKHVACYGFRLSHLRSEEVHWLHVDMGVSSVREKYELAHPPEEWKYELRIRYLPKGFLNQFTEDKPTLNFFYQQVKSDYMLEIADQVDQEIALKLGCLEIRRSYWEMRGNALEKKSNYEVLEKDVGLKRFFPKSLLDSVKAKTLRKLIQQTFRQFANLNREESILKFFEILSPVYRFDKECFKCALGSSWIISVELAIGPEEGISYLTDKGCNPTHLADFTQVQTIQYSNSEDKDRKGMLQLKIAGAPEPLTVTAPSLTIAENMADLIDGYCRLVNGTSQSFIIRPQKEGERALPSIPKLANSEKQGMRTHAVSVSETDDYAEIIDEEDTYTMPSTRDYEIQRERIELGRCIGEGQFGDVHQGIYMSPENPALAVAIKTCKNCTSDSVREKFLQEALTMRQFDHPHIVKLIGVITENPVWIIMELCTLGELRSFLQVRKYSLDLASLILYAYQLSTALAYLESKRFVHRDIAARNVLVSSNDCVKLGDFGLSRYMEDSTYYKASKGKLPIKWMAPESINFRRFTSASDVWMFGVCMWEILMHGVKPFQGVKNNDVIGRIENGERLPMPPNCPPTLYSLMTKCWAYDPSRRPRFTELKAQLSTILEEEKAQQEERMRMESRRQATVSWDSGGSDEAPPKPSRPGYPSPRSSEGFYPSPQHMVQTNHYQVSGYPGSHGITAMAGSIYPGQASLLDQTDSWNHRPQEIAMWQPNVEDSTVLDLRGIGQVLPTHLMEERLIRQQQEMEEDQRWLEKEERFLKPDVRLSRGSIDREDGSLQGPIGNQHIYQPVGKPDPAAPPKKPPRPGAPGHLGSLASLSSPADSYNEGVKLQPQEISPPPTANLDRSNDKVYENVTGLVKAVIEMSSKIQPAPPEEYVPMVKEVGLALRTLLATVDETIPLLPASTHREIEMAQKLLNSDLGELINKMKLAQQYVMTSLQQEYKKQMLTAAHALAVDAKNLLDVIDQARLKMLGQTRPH
Method in brief: (§1)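 Cells were grown in DMEM with 10% FBS, seeded at 3 × 10^3 per well and treated for 48 h at 0.1, 1 and 10 μM. They were then fixed in 4% formaldehyde and probed with anti-phospho-Tyr397 FAK or total-FAK antibody plus an HRP secondary, read at 450 nm. Signal was normalised to total FAK and to crystal-violet cell number (595 nm). Values are fold decrease versus control, mean of triplicate readings from three independent experiments.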

Focal adhesion kinase 1 [2] = target: T1, Focal adhesion kinase 1; assay: Inhibition of FAK phosphorylation at tyrosine 397 in human HCT116 cells at 0.1 to 10 uM after 48 hrs by FACEFAK ELISA; type: cell-based; conditions: HCT-116; method in brief: as §1
Focal adhesion kinase 1 [3] = target: T1, Focal adhesion kinase 1; assay: Inhibition of FAK phosphorylation at tyrosine 397 in human MDA-MB-231 cells at 0.1 to 10 uM after 48 hrs by FACEFAK ELISA; type: cell-based; method in brief: as §1
Focal adhesion kinase 1 [4] = target: T1, Focal adhesion kinase 1; assay: Inhibition of FAK phosphorylation at tyrosine 397 in human PC3 cells at 0.1 to 10 uM after 48 hrs by FACEFAK ELISA; type: cell-based; conditions: PC-3; method in brief: as §1
[5] = Antiproliferative activity against human U87MG cells after 48 hrs by WST-1 assay; type: functional, cell-based, U-87MG ATCC; conditions: U-87 MG
Method in brief: (§2)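 Exponentially growing cells in DMEM/10% FBS seeded at 5 × 10^3 per well, left overnight, then exposed 48 h to compounds diluted from DMSO; WST-1 added for 2 h, absorbance at 450 nm (reference 620 nm); viability as ratio to DMSO controls; three independent experiments, triplicate points; IC50 by nonlinear regression (log inhibitor vs normalized response, variable slope).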

[6] = Antiproliferative activity against human HCT116 cells after 48 hrs by WST-1 assay; type: functional, cell-based; conditions: HCT-116, 48 h; method in brief: as §2
MDA-MB-231 [7] = assay: Antiproliferative activity against human MDA-MB-231 cells after 48 hrs by WST-1 assay; type: functional, cell-based; conditions: MDA-MB-231, 48 h; method in brief: as §2
[8] = Antiproliferative activity against human PC3 cells after 48 hrs by WST-1 assay; type: functional, cell-based; conditions: PC-3, 48 h; method in brief: as §2
[9] = (§3) Inhibition of colony formation in human U87MG cells after 2 weeks by crystal violet staining-based assay; type: functional, cell-based, U-87MG ATCC; conditions: U-87 MG, 336 h
Method in brief: (§4)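 Seeding: 250 cells per well for HCT-116, 300 for U87MG, MDA-MB-231 and PC-3; incubated overnight, then exposed to a range of concentrations for 2 weeks. Fixed in 4% paraformaldehyde 30 min at room temperature, stained with 0.1% crystal violet. Colonies over 50 cells counted; colony formation rate calculated; IC50 by nonlinear regression.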

U-87MG ATCC [10] = assay: as §3; type: functional, cell-based; method in brief: as §4
[11] = (§5) Inhibition of colony formation in human HCT116 cells after 2 weeks by crystal violet staining-based assay; type: functional, cell-based; conditions: HCT-116, 336 h; method in brief: as §4
HCT-116 [12] = assay: as §5; type: functional, cell-based; method in brief: as §4
MDA-MB-231 [13] = assay: Inhibition of colony formation in human MDA-MB-231 cells after 2 weeks by crystal violet staining-based assay; type: functional, cell-based; method in brief: as §4
[14] = (§6) Inhibition of colony formation in human PC3 cells after 2 weeks by crystal violet staining-based assay; type: functional, cell-based; conditions: PC-3, 336 h; method in brief: as §4
PC-3 = assay: as §6; type: functional, cell-based; method in brief: as §4
U-87 MG [15] = assay: Induction of apoptosis in human U87MG cells assessed as early apoptotic cells at 1 uM after 24 hrs by Annexin V-PE/7-AAD staining-based FACS analysis (reference value: 0.691%); type: functional, U-87MG ATCC
U-87 MG [16] = assay: Induction of apoptosis in human U87MG cells assessed as late apoptotic cells at 1 uM after 24 hrs by Annexin V-PE/7-AAD staining-based FACS analysis (reference value: 1.59%); type: functional, U-87MG ATCC
U-87 MG [17] = assay: Induction of apoptosis in human U87MG cells assessed as necrotic cells at 1 uM after 24 hrs by Annexin V-PE/7-AAD staining-based FACS analysis (reference value: 1.06%); type: functional, U-87MG ATCC
U-87 MG [18] = assay: Induction of apoptosis in human U87MG cells assessed as viable cells at 1 uM after 24 hrs by Annexin V-PE/7-AAD staining-based FACS analysis (reference value: 96.7%); type: functional, U-87MG ATCC; conditions: read-out: Activity
HCT-116 [19] = assay: Induction of apoptosis in human HCT116 cells assessed as early apoptotic cells at 0.3 uM after 24 hrs by Annexin V-PE/7-AAD staining-based FACS analysis (reference value: 4.68%); type: functional
HCT-116 [20] = assay: Induction of apoptosis in human HCT116 cells assessed as late apoptotic cells at 0.3 uM after 24 hrs by Annexin V-PE/7-AAD staining-based FACS analysis (reference value: 1.22%); type: functional
HCT-116 [21] = assay: Induction of apoptosis in human HCT116 cells assessed as necrotic cells at 0.3 uM after 24 hrs by Annexin V-PE/7-AAD staining-based FACS analysis (reference value: 0.885%); type: functional
HCT-116 [22] = assay: Induction of apoptosis in human HCT116 cells assessed as viable cells at 0.3 uM after 24 hrs by Annexin V-PE/7-AAD staining-based FACS analysis (reference value: 93.2%); type: functional; conditions: HCT-116, 24 h, read-out: Activity
HCT-116 [23] = assay: Induction of apoptosis in human HCT116 cells assessed as apoptotic cells at 0.3 uM after 24 hrs by Annexin V-PE/7-AAD staining-based FACS analysis relative to control; type: functional
HCT-116 [24] = assay: Induction of apoptosis in human HCT116 cells at < 0.3 uM after 24 hrs by Annexin V-PE/7-AAD staining-based FACS analysis; type: functional, cell-based
[25] = Cell cycle arrest in human U87MG cells assessed as accumulation at G0/G1 phase at 1 uM after 24 hrs by propidium iodide staining-based flow cytometry (reference value: 61.7%); type: functional; conditions: U-87MG ATCC
Method in brief: (§7)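 Cells plated at 10^5 per well, left overnight, then exposed 24 h to compound or vehicle; stained 15 min at 37 °C with propidium iodide/Triton buffer; DNA content by flow cytometry, phase distribution fitted by Dean–Jett–Fox; HCT-116 at 0.3–0.5 μM, U87-MG at 0.3–3 μM; significance by unpaired Student's t test; one representative experiment.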

[26] = Cell cycle arrest in human U87MG cells assessed as accumulation at S phase at 1 uM after 24 hrs by propidium iodide staining-based flow cytometry (reference value: 16%); type: functional; conditions: U-87MG ATCC; method in brief: as §7
[27] = Cell cycle arrest in human U87MG cells assessed as accumulation at G2/M phase at 1 uM after 24 hrs by propidium iodide staining-based flow cytometry (reference value: 20%); type: functional; conditions: U-87MG ATCC; method in brief: as §7
[28] = Cell cycle arrest in human HCT116 cells assessed as accumulation at G0/G1 phase at 0.3 uM after 24 hrs by propidium iodide staining-based flow cytometry (reference value: 63.8%); type: functional; conditions: HCT-116; method in brief: as §7
[29] = Cell cycle arrest in human HCT116 cells assessed as accumulation at S phase at 0.3 uM after 24 hrs by propidium iodide staining-based flow cytometry (reference value: 17.7%); type: functional; conditions: HCT-116; method in brief: as §7
[30] = Cell cycle arrest in human HCT116 cells assessed as accumulation at G2/M phase at 0.3 uM after 24 hrs by propidium iodide staining-based flow cytometry (reference value: 14.6%); type: functional; conditions: HCT-116; method in brief: as §7
[31] = Cell cycle arrest in human U87MG cells at < 1 uM after 24 hrs by propidium iodide staining-based flow cytometry; type: functional; conditions: U-87MG ATCC; method in brief: as §7
[32] = Cell cycle arrest in human HCT116 cells at < 0.3 uM after 24 hrs by propidium iodide staining-based flow cytometry; type: functional; conditions: HCT-116; method in brief: as §7
U-87 MG [33] = assay: Reduction of cell adherence in human U87MG cells at 1 uM after 30 mins by toluidine blue staining-based […]; type: functional, U-87MG ATCC; parameters: scale not given: the % may be the effect or the level left
Method in brief: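 U87-MG cells grown in 10% serum, trypsinised, diluted to 100 000 cells/mL in 10% serum medium, then treated 30 min with compound or DMSO. 20 000 cells per well allowed to attach 1 h. Fixed in 4% paraformaldehyde 30 min, stained with 0.1% toluidine blue in 4% PFA 30 min, washed, OD read at 620 nm for attached cells.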

[34] = Antimigratory activity in human U87MG cells at 1 uM […] by transwell membrane assay; type: functional, U-87MG ATCC
U-87MG ATCC [35] = assay: Antimigratory activity in human U87MG cells after 30 mins by boyden chamber assay; type: functional, cell-based

inhibition (Focal adhesion kinase 1 [1]): Active
inhibition (Focal adhesion kinase 1 [2]): Active
inhibition (Focal adhesion kinase 1 [3]): Active
inhibition (Focal adhesion kinase 1 [4]): Active
IC50 (MDA-MB-231 [7]): 2800 nM
IC50 [9]: 190 nM
IC50 [11]: 230 nM
IC50 (MDA-MB-231 [13]; MDA-MB-231, 336 h): 1900 nM
IC50 [14]: 260 nM
SMILES: CNC(=O)c1ccccc1Nc1nc(Nc2ccc(N3CCOCC3)cc2OC)ncc1Cl
IC50 [5]: 1200 nM
IC50 [6]: 400 nM
IC50 [8]: 1600 nM
inhibition (U-87MG ATCC [10]): Dose-dependent effect
inhibition (HCT-116 [12]): Dose-dependent effect
inhibition (MDA-MB-231 [13]): Dose-dependent effect
inhibition (PC-3): Dose-dependent effect
Activity (U-87 MG [15]): 3.12%
Activity (U-87 MG [16]): 0.596%
Activity (U-87 MG [17]): 0.9%
viability at 1 µM (U-87 MG [18]): 95.4%
Activity (HCT-116 [19]): 12.3%
Activity (HCT-116 [20]): 32%
Activity (HCT-116 [21]): 13.1%
viability at 0.3 µM (HCT-116 [22]): 42.7%
Activity (HCT-116 [23]): 41.8%
Activity (HCT-116 [24]): Active
Activity [25]: 49.9%
Activity [26]: 7.11%
Activity [27]: 40.8%
Activity [28]: 31.3%
Activity [29]: 10.4%
Activity [30]: 54.4%
Activity [31]: Active
Activity [32]: Active
Activity (U-87 MG [33]): 36%
Activity [34]: 25.5%
Activity (U-87MG ATCC [35]): Dose-dependent effect
